Measurements as given in ChEMBL document CHEMBL4229356, “Synthesis and antikinetoplastid evaluation of bis(benzyl)spermidine derivatives” (Eur J Med Chem, 2018).
pIC50, pKi: −log10 of the molar value.

Experiments:
[1] = test system: Trypanosoma brucei gambiense; experiment: Trypanocidal activity against Trypanosoma brucei gambiense FeoITMAP/1893 after 72 hrs by resazurin dye based assay; assay type: functional, organism-based; conditions: FeoITMAP/1893, 72 h
Outline: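 T. b. gambiense Feo was grown in supplemented IMDM with 10% FBS. Cells at 4.10⁴/mL were exposed 72 h at 37 °C, 5% CO2 in the dark to two-fold dilutions. Resazurin (450 µM solution) was added for 6 h and read at OD570/OD600. Result given as IC50; pentamidine was the reference.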

[2] = Selectivity index, ratio of CC50 for mouse RAW264.7 cells to IC50 for Trypanosoma brucei gambiense FeoITMAP/1893; assay type: toxicity; conditions: read-out: Ratio CC50/IC50
Leishmania donovani [3] = experiment: Antiparasitic activity against Leishmania donovani LV9 axenic amastigotes incubated for 72 hrs by resazurin dye based assay; assay type: functional, organism-based; conditions: LV9, 72 h
Outline: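 LV9 axenic amastigotes were derived from promastigotes in M-199 at pH 5.5, 37 °C, 5% CO2, and used in log phase. Cells at 10⁶/mL were exposed 72 h to two-fold dilutions from 100 to 0.02 μM. Resazurin was then added for 24 h in the dark and read at OD570/OD600. IC50 is relative to excipient-only controls; miltefosine was the reference.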

Leishmania donovani [4] = experiment: Antiparasitic activity against Leishmania donovani LV9 axenic intramacrophage amastigotes infected in mouse RAW264.7 cells incubated for 48 hrs by Sybr Green 1 dye based fluorescence assay; assay type: functional, organism-based; conditions: LV9, RAW264.7, 48 h
Outline: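 RAW 264.7 cells at 2.10⁴/well were infected 24 h with axenic amastigotes at a 16:1 parasite to macrophage ratio, then extracellular parasites were removed. Cells were treated 48 h with two-fold dilutions from 100 µM. They were then lysed (freeze-thaw, proteinase K, 55 °C overnight) and total DNA read by SYBR Green I fluorescence against untreated infected cells. Result given as IC50.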

[5] = Cytotoxicity against mouse RAW264.7 cells assessed as reduction in cell viability after 48 hrs by resazurin assay; assay type: cell-based
Outline: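 RAW 264.7 macrophages at 2.10⁴/well were preincubated 24 h, then exposed 48 h at 37 °C, 5% CO2 to two-fold dilutions in DMEM. Resazurin was added for 4 h in the dark and read at OD570/OD600. Result given as CC50.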

[6] = Selectivity index, ratio of CC50 for mouse RAW264.7 cells to IC50 for Leishmania donovani LV9 axenic intramacrophage amastigotes infected in mouse RAW264.7 cells; assay type: toxicity, cell-based; conditions: read-out: Ratio CC50/IC50
[7] = molecular target: Trypanothione reductase (Trypanosoma brucei brucei) (UniProt P39051); experiment: Inhibition of Trypanosoma brucei trypanothione reductase at 40 uM using 40 uM TS2 as substrate in presence of NADPH by spectrophotometric method relative to control
Outline: (§1)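 Recombinant T. brucei TryR (5-10 mU) in 40 mM Hepes, 1 mM EDTA, pH 7.5, with 100 μM NADPH, 5% DMSO, at 25 °C. Inhibitor was fixed at 40 μM; TS2 at 100 or 40 μM started the reaction. NADPH consumption was followed at 340 nm and % inhibition taken against DMSO-matched controls. Run in triplicate, mean ± SD.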

[8] = molecular target: Trypanothione reductase (Trypanosoma brucei brucei) (UniProt P39051); experiment: Inhibition of Trypanosoma brucei trypanothione reductase at 40 uM using 100 uM TS2 as substrate in presence of NADPH by spectrophotometric method relative to control; outline: as §1
[9] = Selectivity index, ratio of CC50 for mouse RAW264.7 cells to IC50 for Leishmania donovani LV9 axenic amastigotes incubated for 72 hrs by resazurin dye based assay; assay type: toxicity; conditions: read-out: Ratio CC50/IC50
[10] = test system: Trypanosoma brucei brucei; experiment: Antitrypanosomal activity against Trypanosoma brucei brucei CMP infected in Swiss mouse assessed as change in mean survival time at 100 mg/kg, ip administered as single dose measured up to 30 days; assay type: functional
Outline: (§2)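 Swiss mice infected ip with 10,000 T. b. brucei CMP trypanosomes, randomly grouped (six per batch), then given one ip dose of 100 or 10 mg/kg; controls received pentamidine, melarsamine or excipient. Parasitemia followed at days 2, 3, 4 and 30; deaths recorded by day post-treatment; efficacy as mean survival time minus that of excipient-treated controls (days ± SD).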

Mus musculus = experiment: Toxicity in Swiss mouse assessed as death at 100 mg/kg, ip administered as single dose measured up to 30 days; assay type: organism-based; conditions: in vivo, 720 h; outline: as §2
[11] = Stability in human plasma by HPLC analysis; assay type: ADME, cell-free; conditions: read-out: Stability
Outline: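 Human plasma was diluted 10-fold in PBS and incubated with 1 mM compound solutions for 0, 2 and 12 h at 37 °C. Samples were quenched with ice-cold acetonitrile, centrifuged, filtered and analysed by C18 reversed-phase HPLC at 25 °C.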

Trypanothione reductase [12] = molecular target: T1, Trypanothione reductase (Trypanosoma brucei brucei, UniProt P39051); experiment: Mixed-type inhibition of Trypanosoma brucei trypanothione reductase assessed as enzyme-inhibitor complex using varying levels of TS2 as substrate in presence of NADPH by Lineweaver-Burk plot analysis
Outline: (§3)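 TryR assay in Hepes/EDTA buffer pH 7.5 with 100 μM NADPH at 25 °C, started with TS2 and read at 340 nm. Inhibition type was assigned from a Lineweaver-Burk plot.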

Trypanothione reductase [13] = molecular target: T1, Trypanothione reductase; experiment: Inhibition of Trypanosoma brucei trypanothione reductase using TS2 as substrate in presence of NADPH by spectrophotometric method
Trypanothione reductase [14] = molecular target: T1, Trypanothione reductase; experiment: Mixed-type inhibition of Trypanosoma brucei trypanothione reductase assessed as enzyme-inhibitor-substrate complex using varying levels of TS2 as substrate in presence of NADPH by Lineweaver-Burk plot analysis; outline: as §3
Leishmania donovani [15] = experiment: Antiparasitic activity against Leishmania donovani amastigotes

T1 sequence (P39051 whole entry): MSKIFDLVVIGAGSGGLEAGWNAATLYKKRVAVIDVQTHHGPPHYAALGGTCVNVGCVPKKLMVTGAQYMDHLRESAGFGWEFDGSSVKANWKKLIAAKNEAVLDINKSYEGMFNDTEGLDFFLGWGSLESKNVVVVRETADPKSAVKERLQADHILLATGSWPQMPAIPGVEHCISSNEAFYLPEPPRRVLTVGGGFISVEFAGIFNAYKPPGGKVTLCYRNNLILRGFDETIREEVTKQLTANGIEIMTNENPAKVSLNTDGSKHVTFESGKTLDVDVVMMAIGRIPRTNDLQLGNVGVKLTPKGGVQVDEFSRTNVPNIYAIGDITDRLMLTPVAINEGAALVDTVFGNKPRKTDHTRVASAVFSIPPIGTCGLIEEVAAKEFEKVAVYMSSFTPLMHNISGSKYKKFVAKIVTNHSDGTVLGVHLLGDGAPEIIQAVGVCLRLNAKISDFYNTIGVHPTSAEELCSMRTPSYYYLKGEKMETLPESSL
Trypanothione reductase (Trypanosoma brucei brucei), sequence (P39051 whole entry, looked up): as the sequence (P39051 whole entry) above

| pIC50 (Leishmania donovani [4]) | inhibition [7] | inhibition [8] | half-life [11] | pKi (Trypanothione reductase [12]) | pIC50 (Trypanothione reductase [13]) | pKi (Trypanothione reductase [14]) | pIC50 (Leishmania donovani [15]) | Structure (SMILES) | pIC50 [1] | selectivity ratio [2] | pIC50 (Leishmania donovani [3]) | CC50 at 48 h [5] | selectivity ratio [6] | selectivity ratio at 72 h [9] | Survival [10] | Activity (Mus musculus) |
| --- | --- | --- | --- | --- | --- | --- | --- | --- | --- | --- | --- | --- | --- | --- | --- | --- |
| 4.23 | – | – | – | – | – | – | – | NCCCCNCCCN(Cc1ccsc1)Cc1ccsc1 | 5.21 | 8.6 | < 4.00 | 52.8 µM | – | – | – | – |
| 4.56 | – | – | – | – | – | – | – | NCCCCNCCCN(Cc1cccc(-c2ccccc2)c1)Cc1cccc(-c2ccccc2)c1 | 5.06 | 3.5 | 4.45 | 30.3 µM | 1.1 | – | – | – |
| 5.17 | – | – | – | – | – | – | – | CC(C)(C)OC(=O)NC1CCC(NCCCN(Cc2ccc(F)cc2)Cc2ccc(F)cc2)CC1 (configuration not stated) | 6.30 | 8.4 | 5.17 | 4.2 µM | – | – | – | – |
| 5.19 | > 60% | 30% | – | – | – | – | – | NCCCCN(CCCN(Cc1ccc(F)cc1)Cc1ccc(F)cc1)CCCN(Cc1ccc(F)cc1)Cc1ccc(F)cc1 | 7.00 | 15 | 5.70 | 1.5 µM | – | – | – | – |
| 5.82 | – | – | – | – | – | – | – | CC(C)(C)OC(=O)NCCCCN(CCCN(Cc1ccccc1)Cc1ccccc1)CCCN(Cc1ccccc1)Cc1ccccc1 | 6.52 | 41.7 | 5.60 | 12.5 µM | 8.3 | 5 | – | – |
| – | – | – | – | – | – | – | – | N=C(N)c1ccc(OCCCCCOc2ccc(C(=N)N)cc2)cc1.O=S(=O)(O)CCO.O=S(=O)(O)CCO [PENTAMIDINE ISETHIONATE] | – | – | – | – | – | – | >30 days | Non-Toxic |
| 5.21 | 60% | 45% | – | – | – | – | – | CC(C)(C)OC(=O)NCCCCNCCCN(Cc1ccc2ccccc2c1)Cc1ccc2ccccc2c1 | 6.10 | 5.4 | 5.42 | 4.3 µM | – | 1.1 | – | – |
| 4.38 | – | – | – | – | – | – | – | CC(C)(C)OC(=O)NCCCCNCCCN(Cc1ccc(OCc2ccccc2)cc1)Cc1ccc(OCc2ccccc2)cc1 | 5.33 | 7.1 | 4.58 | 33.3 µM | – | 1.3 | – | – |
| 4.38 | – | – | – | – | – | – | – | CC(C)(C)OC(=O)NCCCCNCCCN(Cc1ccc(-c2ccccc2)cc1)Cc1ccc(-c2ccccc2)cc1 | 4.84 | > 6.9 | 4.41 | > 100 µM | > 2.4 | > 2.6 | – | – |
| 5.15 | – | – | > 12 h | – | – | – | – | NCCCCNCCCN(Cc1ccc(-c2ccccc2)cc1)Cc1ccc(-c2ccccc2)cc1 | 6.70 | 21 | 5.41 | 4.2 µM | – | 1.1 | – | – |
| 5.47 | – | – | – | – | – | – | – | CC(C)(C)OC(=O)NCCCCNCCCN(Cc1ccccc1)Cc1ccccc1 | 6.22 | 20.8 | 4.84 | 12.5 µM | 3.7 | – | – | – |
| 4.56 | > 50% | – | > 12 h | 5.12 | 5.06 | 4.70 | 4.60 | NCCCCNCCCN(Cc1ccccc1)Cc1ccccc1 | 5.06 | 2 | < 4.00 | 17.7 µM | – | – | – | – |
| < 4.00 | – | – | – | – | – | – | < 5.41 | NCCCCNCCCN(Cc1ccc(OCc2ccccc2)cc1)Cc1ccc(OCc2ccccc2)cc1 | 4.45 | > 2.8 | 4.14 | > 100 µM | – | > 1.4 | – | – |
| < 4.00 | – | – | – | – | – | – | – | CC(C)(C)OC(=O)NCCCCNCCCN(Cc1cccc(-c2ccccc2)c1)Cc1cccc(-c2ccccc2)c1 | 4.47 | > 2.9 | 4.10 | > 100 µM | – | > 1.2 | – | – |
| 4.78 | – | – | – | – | – | – | – | CC(C)(C)OC(=O)NCCCCN(CCCN(Cc1ccc(F)cc1)Cc1ccc(F)cc1)CCCN(Cc1ccc(F)cc1)Cc1ccc(F)cc1 | 5.72 | 6.3 | 5.18 | 12 µM | – | 1.8 | – | – |
| 4.65 | – | – | – | – | – | – | – | NCCCCN(CCCN(Cc1ccccc1)Cc1ccccc1)CCCN(Cc1ccccc1)Cc1ccccc1 | 6.05 | 1.3 | 4.24 | 1.2 µM | – | – | – | – |
| 4.68 | – | – | – | – | – | – | – | CC(C)(C)OC(=O)NCCCCNCCCN(Cc1ccsc1)Cc1ccsc1 | 5.82 | 10.9 | 4.60 | 16.4 µM | – | – | – | – |
| 4.76 | – | – | – | – | – | – | – | CC(C)(C)OC(=O)NC1CCC(N(CCCN(Cc2ccc(F)cc2)Cc2ccc(F)cc2)CCCN(Cc2ccc(F)cc2)Cc2ccc(F)cc2)CC1 (configuration not stated) | 5.38 | > 23.8 | 4.99 | > 100 µM | > 5.8 | > 9.8 | – | – |
| – | – | – | – | – | – | – | – | Cl.Cl.NCCS[As](SCCN)c1ccc(Nc2nc(N)nc(N)n2)cc1 | – | – | – | – | – | – | >30 days | Non-Toxic |
| 4.84 | – | – | – | – | – | – | – | CC(C)(C)OC(=O)NCCCCNCCCN(Cc1ccc(F)cc1)Cc1ccc(F)cc1 | 5.70 | 4.3 | 4.83 | 8.7 µM | – | – | – | – |
| 4.45 | – | – | – | – | – | – | – | NCCCCNCCCN(Cc1ccc(F)cc1)Cc1ccc(F)cc1 | 5.46 | 9.4 | 4.15 | 33.1 µM | – | – | – | – |
| 5.06 | 47% | – | – | – | – | – | – | NCCCCNCCCN(Cc1ccc2ccccc2c1)Cc1ccc2ccccc2c1 | 6.40 | 12.2 | 5.30 | 4.9 µM | – | – | – | – |
| 5.18 | – | – | – | – | – | – | – | NC1CCC(NCCCN(Cc2ccccc2)Cc2ccccc2)CC1 (configuration not stated) | 5.68 | 3.6 | < 4.00 | 7.6 µM | 1.1 | – | – | – |
| 5.27 | – | – | – | – | – | – | – | CC(C)(C)OC(=O)NC1CCC(NCCCN(Cc2ccccc2)Cc2ccccc2)CC1 (configuration not stated) | 6.15 | 7.3 | 4.85 | 5.1 µM | – | – | – | – |
| 5.38 | – | – | – | – | – | – | – | NC1CCC(N(CCCN(Cc2ccc(F)cc2)Cc2ccc(F)cc2)CCCN(Cc2ccc(F)cc2)Cc2ccc(F)cc2)CC1 (configuration not stated) | 4.98 | – | 4.80 | 4.5 µM | 1.1 | – | – | – |
